Screening results from PubChem BioAssay.
Only some compounds are listed: those with a hit (about 1.7% of all), similar ones and a draw of the others.
DNMT1 inh – blocks human DNA methyltransferase DNMT1 | P26358 | DNMT1 molecular beacon, Hinp1I cleavage, fluorescence | inhibition (reported as % activation of signal), % at 10 µM | 360,000 compounds, 0.83% hits | AID 588458; in the data active means inhibition above about 50%
SUMO1 PPI mod – SUMO1-SIM interaction modulation; inhibition, % at 20 µM; SUMO1 binding to a labelled peptide, TR-FRET, 1 h; AID 602429; 360,000 compounds, 0.33% hits; in the data active means inhibition above about 37%
Scp-1 inhibitor – Scp-1 (human) phosphatase inhibition; Q9GZU7; 340,000 compounds, 0.88% hits; inhibition, % at 20 µM; Recombinant Scp1, phosphopeptide, malachite green phosphate absorbance; AID 493091;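 active means inhibition above about 50% at 20 µM, limit read from the data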
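assay system = SCP-1 phosphatase catalytic domain, residues 76-261 | buffer or medium = 50 mM Tris acetate pH 5.5, 0.005% Tween-20, 10 mM MgCl2 | incubation = enzyme reaction 45 min at room temperature, colour 5 min, stabilisation 30 min | signal = Phosphate-binding colour reagent, absorbance read at 630 nm | measure = % inhibition at 20 µM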
STEP block – blocks human striatal-enriched tyrosine phosphatase; 360,000 compounds, 0.25% hits; P54829; inhibition, % at 20 µM; AID 588621; recombinant STEP, OMFP fluorogenic substrate, fluorescence;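 active means inhibition at 20 µM, scaled per plate between control wells, above about 37%, limit read from the data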
Target sequence (P54829 whole entry, looked up): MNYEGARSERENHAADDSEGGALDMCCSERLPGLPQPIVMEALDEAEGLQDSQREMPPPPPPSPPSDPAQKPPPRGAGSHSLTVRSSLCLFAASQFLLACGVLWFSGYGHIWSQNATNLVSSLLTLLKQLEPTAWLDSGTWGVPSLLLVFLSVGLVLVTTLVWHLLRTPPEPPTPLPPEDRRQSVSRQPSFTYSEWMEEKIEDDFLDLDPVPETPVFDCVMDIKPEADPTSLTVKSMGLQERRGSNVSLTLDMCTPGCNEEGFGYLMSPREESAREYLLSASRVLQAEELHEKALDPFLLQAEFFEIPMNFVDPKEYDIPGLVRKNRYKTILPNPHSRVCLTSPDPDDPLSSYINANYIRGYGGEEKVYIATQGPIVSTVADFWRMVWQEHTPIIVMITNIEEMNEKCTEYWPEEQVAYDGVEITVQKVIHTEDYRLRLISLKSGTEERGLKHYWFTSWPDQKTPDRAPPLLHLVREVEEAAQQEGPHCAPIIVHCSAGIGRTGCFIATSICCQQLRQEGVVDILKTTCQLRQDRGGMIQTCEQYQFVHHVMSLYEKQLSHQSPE
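System: STEP phosphatase, cell-free reaction; Buffer or medium: Bis-Tris pH 6.0 buffer with DTT, detergent; Incubation: 20 min at room temperature, dark; Measured by: fluorescence, 480/540 nm.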
LMPTP block – LMPTP (human) inhibition; P24666; recombinant LMPTP-A, OMFP fluorogenic substrate, fluorescence intensity; inhibition, % at 20 µM; 360,000 compounds, 0.22% hits; AID 651560;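 active means compounds that cut the enzyme signal by at least half of the control window in the single-dose screen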
Target sequence (P24666 whole entry, looked up): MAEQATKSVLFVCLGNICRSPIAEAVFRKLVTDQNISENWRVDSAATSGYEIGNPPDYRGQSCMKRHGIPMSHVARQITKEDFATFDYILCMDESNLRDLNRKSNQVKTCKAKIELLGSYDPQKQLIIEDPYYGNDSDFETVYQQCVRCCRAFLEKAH
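Test system: LMPTP-A phosphatase enzyme; input: 0.625 nM LMPTP-A final; reagent: OMFP substrate, 400 µM final; compound dosing: 20 µM single dose, 3% DMSO; incubation: 50 min dark incubation at room temperature; measured by: endpoint fluorescence intensity from OMFP dephosphorylation; measure: % inhibition relative to no-enzyme and uninhibited control wells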
Scp-1 conf – Scp-1 (human) inhibition, single-dose confirmed. recombinant SCP-1 catalytic domain, phosphate release, malachite green absorbance. AID 540281. shares compounds with Scp-1 inhibitor. 2,500 compounds, 61% hits. inhibition, % at 20 µM
MG interference – interferes with malachite green readout, flagging false Scp-1 hits | shares compounds with Scp-1 inhibitor | Colorimetric interference counterscreen, malachite green absorbance 630 nm | apparent inhibition (interference), % at 20 µM | 2,500 tested, under 10 active | AID 540313;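 further: compounds added after enzyme reaction finished so only phosphate colour detection is probed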
Scp1 DSF – Scp-1 (human) binding by thermal shift | shares compounds with Scp-1 inhibitor | Recombinant SCP1, Sypro Orange thermal shift Tm | thermal shift relative to vanadate control, % at 40 µM | 1,500 compounds, 25% hits;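 active means substances whose mean melting-temperature shift, as a percentage of the reference inhibitor's shift, reaches about 5.3%, limit read from the data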
DNMT1 interf DR – counter-screen for DNMT1 inhibitors: spectral interference, dose response | shares compounds with DNMT1 inh | molecular beacon fluorescence | IC50, µM | 200 tested, under 10 active | AID 602382; call rule not given here
DNMT1 confirm – DNMT1 inhibition confirmation, single concentration; shares compounds with DNMT1 inh; DNMT1 molecular beacon HinP1I cleavage, fluorescence; inhibition, % at 10 µM; 2,300 compounds, 8% hits; AID 602385;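 active means average inhibition of at least 30% in the single-concentration confirmation test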
DNMT1 interf – counter-screen for DNMT1 inhibitors: spectral interference | shares compounds with DNMT1 inh | DNMT1 molecular beacon spectral interference counterscreen, fluorescence 485/520 | activation (fluorescence interference), % at 10 µM | 2,300 compounds, 1% hits;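 active means activation of at least 30% at 10 µM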;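 further: DNMT1 catalytic domain with a HinP1I cleavage step and a FAM/dabcyl DNA beacon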
Hits are given with their value; n = inactive; x = not tested or not shown.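 How the source made its calls, unless noted: active means inhibition of at least 30% at 20 µM; inactive means the rest.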

SMILES | DNMT1 inh | SUMO1 PPI mod | Scp-1 inhibitor | STEP block | LMPTP block | Scp-1 conf | MG interference | Scp1 DSF | DNMT1 confirm | DNMT1 interf | others
COc1ccc(/C=N/NC(=O)c2ccoc2C)cc1CN1CCN(c2ccc(F)cc2)CC1 | n | n | n | n | n | x | x | x | x | x
c1coc(-c2nnc3sc(Cc4cccs4)nn23)c1 | 67 | n | 86 | n | n | 61 | n | n | n | n
CS/C(=N\S(=O)(=O)c1cccs1)Nc1ccc(F)cc1 | n | n | n | n | n | x | x | x | x | x
CCCCCCNC(=O)c1cc(-c2ccco2)nc2ccccc12 | 106.1 | n | 71.0 | n | n | 66.7 | n | n | n | n
Cc1nc2ccccn2c1C(=O)N/N=C/c1ccc([N+](=O)[O-])o1 | 64 | n | 67 | n | n | 53 | n | 12 | n | n
COc1ccc(NC(=O)CN(C)C(=O)c2cc(-c3ccco3)nc3ccccc23)cc1 | 98.7 | n | 73.2 | n | n | 60.8 | n | 7.4 | n | n | DNMT1 interf DR=n
Cc1cccc(C(=O)Nc2ccc(C(=O)N/N=C/c3ccco3)cc2)c1 | 72 | n | 77 | n | n | 56 | n | n | n | n
COC(=O)c1sc(S(=O)(=O)NC(Cc2ccccc2)C(=O)O)c(C(=O)OC)c1C (centres undefined) | n | n | n | n | n | x | x | x | x | x
CCN(CC)S(=O)(=O)c1ccc(/C=C/C(=O)OCC(=O)NCc2ccco2)cc1 | 64 | n | 71 | n | n | 79 | n | n | n | n
O=[N+]([O-])c1ccc(N/N=C/c2cccc(O)c2O)c(S(=O)(=O)N2CCOCC2)c1 | n | n | n | n | n | x | x | x | x | x
Cc1ccc([C@@H]2[C@@H]3C(=O)N(C)C(=O)[C@@H]3[C@]3(C)C(=O)N(CC4CC4)CC(=O)N23)o1 | n | n | n | n | n | x | x | x | x | x
CCn1c(=O)c(=O)[nH]c2cc(C(=O)NCc3ccc(F)cc3)ccc21 | n | n | n | n | n | n | n | x | x | x
COc1ccc(C(=O)Oc2ccc(/C=N/NC(=O)Cc3ccc([N+](=O)[O-])cc3)cc2)cc1 | 53 | n | 91 | n | n | n | n | x | n | n
O=C(NCCC(F)(F)F)c1cccc2c(-c3ccc(F)c(F)c3)coc12 | n | n | x | n | n | x | x | x | x | x
Cc1nn(-c2ccccc2)c(C)c1/C=N/n1c(-c2ccncc2)n[nH]c1=S | n | n | n | n | n | x | x | x | x | x
Cc1ccc(Cl)cc1N1CCN(C(=O)CSc2ccsc2[N+](=O)[O-])CC1 | 63 | n | 55 | n | n | 68 | n | 8.1 | n | n
O=C(O)c1cccc(-n2cccc2/C=C2/SC(=O)N(CC(=O)N3CCCC3)C2=O)c1 | 70 | n | 67 | n | n | 54 | n | n | n | n
CC1CCC2(CC1)NC(=O)N(CC(=O)Nc1ccc(F)cc1)C2=O (centres undefined) | n | n | n | n | n | x | x | x | x | x
COc1ccc(N)c2c1C(=O)c1ccccc1C2=O | n | n | n | n | n | x | x | x | x | x
CN(C(=O)COC(=O)c1ccccc1SCC(=O)N1CCCC1)c1ccccc1 | n | n | n | n | n | x | x | x | x | x
O=C(O)c1cc(-c2ccco2)nn1-c1cccc(Cl)c1 | 105 | 44 | 66 | n | n | 58 | n | 8.4 | n | n
O=C(CCS(=O)(=O)c1ccc(Br)cc1)NCCC1=CCCCC1 | 65 | n | 63 | n | n | 72 | n | n | n | n
O=C1NN(c2ccccc2)C(=O)/C1=C/c1ccc(-c2ccc(Cl)c(C(=O)O)c2)o1 | 85 | n | 70 | n | n | 62 | n | 14 | n | n
Cn1cccc1CC(=O)N/N=C/C=C/c1ccco1 | 96 | n | 69 | n | n | 40 | n | n | n | n
Cc1cn(CC(=O)N[C@H](C)c2cccc3ccccc23)c(=O)[nH]c1=O | n | n | n | n | n | n | n | x | x | x
SMILES | DNMT1 inh | SUMO1 PPI mod | Scp-1 inhibitor | STEP block | LMPTP block | Scp-1 conf | MG interference | Scp1 DSF | DNMT1 confirm | DNMT1 interf | others
Cn1cc(-c2ccc3c(c2)OCO3)c2ccccc21 | n | n | x | n | n | x | x | x | x | x
O=C(Cn1c(=O)n(Cc2ccco2)c(=O)c2c3c(sc21)CCCCC3)Nc1ccccc1 | 93 | n | 74 | n | n | 44 | n | 7.9 | n | n
CC(=S)/C=C1\Sc2ccccc2N1C | n | n | n | n | n | x | x | x | x | x
CC(C)CC(NC(=O)c1ccc(Cl)cc1)C(=O)OCc1cc([N+](=O)[O-])cc2c1OCOC2 (centres undefined) | n | n | n | n | n | x | x | x | x | x
O=C(COC(=O)c1cccc(S(=O)(=O)N2CCN(c3ccccc3)CC2)c1)NCc1ccco1 | 68 | n | 66 | n | n | 58 | n | n | n | n
COc1cccc(=O)c2c(C)n(-c3ccc(C(=O)O)cc3)c(C)c12 | 63.3 | n | 59.7 | n | n | n | n | x | n | n
O=C(Nc1ccccc1)c1nc[nH]c1C(=O)NCc1ccccc1 | n | n | n | n | n | x | x | x | x | x
O=C(/C=C/c1ccc(Cl)c([N+](=O)[O-])c1)Nc1ccc(N2CCCC2)cc1 | 88 | n | 88 | n | n | 77 | n | 6.0 | n | n
NS(=O)(=O)c1ccc(CNC(=O)Cc2cccs2)cc1 | 52 | n | 83 | n | 50 | 48 | n | 6.9 | n | n
O=C(Nc1ccccc1N1CCCC1)c1cccc(-c2cc3ccccc3oc2=O)c1 | n | n | n | n | n | x | x | x | x | x
O=C(O)/C(=C\c1cccc(F)c1)c1ccc(S(=O)(=O)N2CCCC2)s1 | n | n | n | n | n | x | x | x | x | x
O=C(CCS(=O)(=O)c1ccc(Br)cc1)N1CCCCCC1 | 100 | 43 | 79 | n | n | 66 | n | n | n | n
CN(C)S(=O)(=O)c1ccc2c(c1)nc(CCC(=O)NCC(=O)Nc1ccc(F)c(F)c1F)n2C | n | n | x | n | n | x | x | x | x | x
CC(=O)Nc1ccc(NC(=O)CCCc2c[nH]c3ccccc23)cc1 | n | n | n | n | n | x | x | x | x | x
O=C(CSc1nc2ccccc2c(=O)n1-c1ccccc1Cl)NCC1CCCO1 (centres undefined) | n | n | n | n | n | x | x | x | x | x
Cc1ccc(S(=O)(=O)Nc2cc(C)c(O)cc2C)cc1 | n | n | n | n | n | x | x | x | x | x
